Source: PubChem
Hits are enriched below; roughly 1.9% of the tested compounds scored in any of these assays.
NSD2 inh: NSD2 (human) methyltransferase inhibition. NSD2 peptide methylation, AlphaScreen, 120 min. inhibition, % at 12.5 µM. actives 0.54% (n = 310,000); in the data active = inhibition above about 50%
LEDGF integ inh: blocks HIV-1 LEDGF/p75-dependent DNA integration | TR-FRET IN-LEDGF/p75 DNA integration, Eu/Cy5 | inhibition, % at 3.7 µM | actives 0.64% (n = 370,000);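 active = inhibition above the screen-wide mean plus 3 SD, cut at about 13% in these data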;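 also: signal is the Cy5 over europium emission ratio at 671 and 618 nm; 0% = plate median of compound wells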
TDP2 absorb: blocks human TDP2 phosphodiesterase activity | O95551 | recombinant TDP2, T5PNP hydrolysis, p-nitrophenol absorbance 415 nm | inhibition, % at 12.8 µM | actives 0.34% (n = 370,000) | AID 720702;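 active = inhibition above the mean of all tested compounds plus 3 SD, set per campaign, cut at about 25% in these data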;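 also: 0% = DMSO with enzyme and 100% = buffer with substrate but no TDP2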
Target sequence (O95551 whole entry, looked up): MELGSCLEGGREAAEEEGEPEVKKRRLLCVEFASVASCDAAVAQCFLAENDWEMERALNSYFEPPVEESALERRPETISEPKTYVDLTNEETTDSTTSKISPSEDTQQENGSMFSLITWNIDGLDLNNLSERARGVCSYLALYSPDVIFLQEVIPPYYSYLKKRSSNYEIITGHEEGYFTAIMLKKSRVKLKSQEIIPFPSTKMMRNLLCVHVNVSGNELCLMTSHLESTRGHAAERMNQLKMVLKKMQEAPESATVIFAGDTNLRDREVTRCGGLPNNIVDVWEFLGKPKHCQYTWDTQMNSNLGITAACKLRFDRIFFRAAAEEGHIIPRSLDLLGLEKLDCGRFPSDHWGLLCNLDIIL
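Test system: Human TDP2 enzyme | Reagent: 5 mM T5PNP | Compound dosing: 12.8 µM single point, 1% DMSO | Incubation: Enzyme reaction with compound for 2 h at 37 °C | Technique: p-Nitrophenol epi absorbance | Read-out: % inhibition relative to enzyme-containing and enzyme-free wells | Benchmarks: High control without enzyme, low control DMSO plus TDP2 | Replicates: Singlicate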
Casp6 inh: inhibitors of human caspase-6 | P55212 | purified caspase-6, Z-VEID-R110 cleavage fluorescence | inhibition, % at 12.5 µM | actives 0.53% (n = 350,000);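 active = mean inhibition across replicates at least about 35%, with every replicate also reaching that limit, limit read from the data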;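 also: 0% = median of neutral control wells and 100% = no fluorescence left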
Target sequence (P55212 24-179 limits assumed): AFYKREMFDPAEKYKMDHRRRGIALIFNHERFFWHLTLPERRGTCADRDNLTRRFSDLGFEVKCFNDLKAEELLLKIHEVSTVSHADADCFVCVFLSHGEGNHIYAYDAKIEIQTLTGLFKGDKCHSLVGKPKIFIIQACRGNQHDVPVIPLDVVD
Target sequence (P55212 194-293 limits assumed): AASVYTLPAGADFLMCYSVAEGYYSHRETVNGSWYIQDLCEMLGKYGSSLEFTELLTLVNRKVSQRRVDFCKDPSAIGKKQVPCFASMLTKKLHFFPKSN
MBD2 DNA inh: blocks human MBD2 binding to methylated DNA. TR-FRET, MBD2 binding to methylated oligonucleotide. actives 0.31% (n = 370,000). inhibition, % at 4.4 µM; in the data active = inhibition above about 13%
UHRF1 MBD2 ctr: UHRF1 methyl-DNA binding inhibition. Q96T88. UHRF1 binding to methylated oligo, TR-FRET. inhibition, % at 4.4 µM. actives 0.75% (n = 370,000); in the data active = inhibition above about 21%;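 also: UHRF1 SRA domain binding a hemimethylated CpG hairpin DNA probe; 0% = median of test compound wells and 100% = reference inhibitor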
IN multimer act: counter-screen for LEDGF/p75 integration inhibitors: HIV-1 integrase multimerization activators. shares compounds with LEDGF integ inh. TR-FRET HIV-1 integrase multimerization, biochemical. activation, % at 7.7 µM. actives 17% (n = 2,000). AID 1053131; in the data active = activation above about 8.9%
TRFRET interf: counter-screen for LEDGF/p75 integration inhibitors: TR-FRET optical interference; shares compounds with LEDGF integ inh; TR-FRET optical interference counterscreen, HIV-1 IN multimerization; inhibition, % at 7.7 µM; 2,000 tested, under 10 active;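 active = inhibition above the mean over all tested compounds plus 3 SD, which no compound reached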;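 also: 0% = integrase with antibodies and DMSO and 100% = antibodies without integrase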
LEDGF integ conf: confirmation of HIV-1 LEDGF/p75-dependent integration inhibitors; actives 36% (n = 2,000); inhibition, % at 3.7 µM; shares compounds with LEDGF integ inh; TR-FRET LEDGF/p75-dependent HIV-1 integration, biochemical; in the data active = inhibition above about 14%
Starred values were filed as active, the others as inactive; . = not tested or not shown.

SMILES	NSD2 inh	LEDGF integ inh	TDP2 absorb	Casp6 inh	MBD2 DNA inh	UHRF1 MBD2 ctr	IN multimer act	TRFRET interf	LEDGF integ conf
COc1ccc(NC(=O)Nc2c[nH]c(=O)[nH]c2=O)cc1	-7	3	3	-2	2	-4	.	.	.
O=C(O)Cc1ccc(-c2ccccc2-c2ccccc2)cc1	1	4	-9	.	-2	3	.	.	.
Cc1noc(C)c1C(=O)NCCCc1ccccc1	-10	-5	-16	.	5	3	.	.	.
Cc1ccc(NC(=O)CCc2ccccc2)cc1C	-7	72*	-2	4	-1	-3	0	2	-1
O=C(Nc1ccccc1F)N1CC(=O)N2[C@H](CO)[C@@H](c3ccc(C#CC4CC4)cc3)[C@@H]2C1	.	.	.	0	.	.	.	.	.
Cc1nn(-c2ccccc2)c(N2CCCC2)c1/C=N/NC(=O)c1cc2ccccc2cc1O	1	14*	-1	0	6	-5	-1	5	3
O=C(Cc1ccccc1)N1CC(=O)N2[C@@H](CO)[C@@H](c3ccc(Br)cc3)[C@@H]2C1	.	.	.	1	.	.	.	.	.
CCCNC(=O)N1C[C@@H]2[C@H](c3ccccc31)[C@@H](CO)N2C(=O)c1ccncc1	.	.	.	0	.	.	.	.	.
CCOc1cc(/C=C2/C(=N)N3N=C(CC)SC3=NC2=O)ccc1OC(=O)c1ccco1	11	-1	9	7	2	2	.	.	.
CC(C)CC#Cc1ccc([C@@H]2[C@H](CO)N3C(=O)CN(C(=O)CN4CCOCC4)C[C@@H]23)cc1	.	.	.	1	.	.	.	.	.
CCOc1ccc(C2C(C(=O)c3ccc(C)o3)=C(O)C(=O)N2c2cc(C)on2)cc1OC (configuration not stated)	3	-2	-5	3	1	1	.	.	.
O=c1c2ccccc2sn1-c1ccc(F)cc1	.	-1	11	-1	6	10	.	.	.
COc1cccc(-c2nnc(NC(=O)CCS(=O)(=O)c3ccc(F)cc3)o2)c1	-1	15*	0	-1	-2	-1	5	-28	-3
CCC(C(=O)Nc1ccccn1)c1ccccc1 (configuration not stated)	-1	14*	3	3	7	-1	0	-1	13
Cc1cccc(-c2n[nH]c(=S)n2/N=C/C=C/c2ccco2)c1	8	29*	-7	7	11	26*	2	-12	8
O=C(/C=C/c1ccccc1)Nc1scc(-c2ccccc2)c1C(=O)O	0	16*	6	-1	3	-4	1	-6	12
COc1ccc(CN2C[C@@H](O)COC[C@@H]3O[C@@H](CC(=O)N4CCc5ccccc5C4)CC[C@H]32)cc1	.	.	.	0	.	.	.	.	.
O=C(CCCSc1ccccc1)Nc1nc(-c2ccco2)c(-c2ccco2)s1	-2	20*	-4	5	4	3	3	-13	13
CCCCNC(=O)C1c2ccccc2OCC(=O)N1Cc1ccccn1 (configuration not stated)	.	30*	3	-1	2	0	-3	14	3
O=C(Nc1scc(-c2ccccc2)c1C(=O)O)c1ccccc1F	-2	8	-3	5	4	-1	.	.	.
O=C(Nc1cc(F)ccc1F)N1CCCCN2[C@H](CO)[C@H](c3ccc(-c4ccncc4)cc3)[C@H]2C1	.	.	.	-4	.	.	.	.	.
COc1ccccc1Nc1nc(N)nc(CN2CCC(Cc3ccccc3)CC2)n1	1	15*	-9	.	10	9	0	2	6
O=C1NC[C@H](CCCCN2CCN(CCc3ccccc3)C(=O)C2=O)N(CCc2ccc(O)cc2)C1=O	.	-1	13	-1	3	0	.	.	.
C=CCC(NCc1ccccc1)c1ccc(C)o1 (configuration not stated)	-2	-1	12	.	2	0	.	.	.
C[C@H]1CCCCO[C@H](CN(C)C(=O)Nc2cccc3ccccc23)[C@@H](C)CN([C@@H](C)CO)C(=O)c2cc(NS(C)(=O)=O)ccc2O1	.	.	.	5	.	.	.	.	.
SMILES	NSD2 inh	LEDGF integ inh	TDP2 absorb	Casp6 inh	MBD2 DNA inh	UHRF1 MBD2 ctr	IN multimer act	TRFRET interf	LEDGF integ conf
C[C@@H]1CCCCO[C@H](CN(C)C(=O)Nc2cccc3ccccc23)[C@@H](C)CN([C@H](C)CO)C(=O)c2cc(NC(=O)Nc3ccc(C(F)(F)F)cc3)ccc2O1	.	.	.	-3	.	.	.	.	.
CC1=NN(c2ccccc2)C(=O)/C1=C/C=C/C=C/N(C)C	1	23*	8	.	-21	-29	16*	-56	-4
OC(COc1cccc2ccccc12)CN1CCOCC1 (configuration not stated)	-1	0	6	-3	2	0	.	.	.
CN(C)c1ccc(NC(=O)C2C3C=CC(C3)C2C(=O)O)cc1 (configuration not stated)	.	50*	45*	42*	-9	21*	-2	11	2
Cc1ccc(NC(=O)C2OCCc3ccccc32)cc1 (configuration not stated)	29	-10	9	-2	1	0	.	.	.
COc1ccccc1OCCSc1nnnn1-c1ccc(C)cc1	.	37*	-13	2	-5	-2	-3	14	10
Cn1c(=O)[nH]c(=O)c2c1nc(CN1CCOCC1)n2CCc1ccccc1	18	3	5	.	7	1	.	.	.
CCS(=O)(=O)N[C@@H]1C=C[C@H](CC(=O)Nc2ccc(-c3ccccc3)cc2)O[C@@H]1CO	.	.	.	5	.	.	.	.	.
O=C1CC(c2ccco2)CC(O)=C1C=Nc1cc(Cl)cc(Cl)c1 (configuration not stated)	.	45*	-4	.	8	33*	0	2	0
COc1ccc(C2C(C#N)=C(N)OC3=C2C(=O)CC(C)(C)C3)cc1Cn1nc(C)c([N+](=O)[O-])c1C (configuration not stated)	0	14*	3	-1	-2	-2	1	-6	-5
CCS(=O)(=O)C1=NN2C(=N)/C(=C\c3ccc(SCc4ccco4)o3)C(=O)N=C2S1	95*	43*	17	.	6	38*	15*	-53	53*
CC1=C(C)CC(C(=O)Nc2nc(-c3ccc(C)cc3C)c(C)s2)C(C(=O)O)C1 (configuration not stated)	15	25*	7	.	-4	-1	5	-27	0
CCC(=O)Nc1ccc2c(c1)OC[C@H](C)N(C(=O)C1CC1)C[C@@H](C)[C@H](OC)CN(C)C2=O	.	.	.	-3	.	.	.	.	.
CCOc1cc(C(=O)NCCN2CCOCC2)cc(OCC)c1OCC	-5	-1	-7	.	4	0	.	.	.
